Nine compounds from ChEMBL document CHEMBL1154565, “Cytotoxic constituents of the roots of Ekmanianthe longiflora” (2000) can be followed below.

Assay [1] in a line: (§1) Cytotoxicity against human BC1 cells. The format is functional. Particulars: read-out: ED50 (the source's name).
Another assay concerns SK-N-SH. Briefly: Cytotoxicity against human SK-N-SH cells. The class given is functional. The note with it: for EC50: read-out: ED50 (the source's name).
The nature of assay [2]: (§2) Cytotoxicity against human […] cells. The format is functional. The note with it: read-out: ED50 (the source's name).
Assay [3] is described as follows: (§3) Cytotoxicity against human multidrug resistant KB-V cells. The class given is functional. The note with it: KBV, read-out: ED50 (the source's name).
In the next assay the test system is Col2. Kind of assay: Cytotoxicity against human Col2 cells. The format is functional. Particulars: for EC50: read-out: ED50 (the source's name).
A short description of assay [4]: (§4) Cytotoxicity against human multidrug resistant KB-V cells in presence of vinblastine. The format is functional. The note with it: KBV, read-out: ED50 (the source's name).
The next assay has as its system SW626. Kind of assay: Cytotoxicity against human SW626 cells. The note with it: for EC50: read-out: ED50 (the source's name). The class given is functional.
A further assay relates to M109 (Mus musculus). Kind of assay: Cytotoxicity against mouse M109 cells. Particulars: for EC50: read-out: ED50 (the source's name).
For another assay, the system named is LNCaP. Briefly: Cytotoxicity against human LNCaP cells. The format is functional. The note with it: for EC50: read-out: ED50 (the source's name).
The test system of another assay is KB. Kind of assay: Cytotoxicity against human KB cells. The format is functional. Particulars: for EC50: read-out: ED50 (the source's name).
Another assay deals with BC1. Described as §1. The format is functional.
The test system of a further assay is Lo1. The description is as §2. The class given is functional.
Assay [5] deals with KB-V. The assay is described as §3. The format is functional.
For assay [6], the system named is KB-V. Described as §4. The format is functional.
The next assay concerns P388. Briefly: Antitumor activity against mouse P388 leukemia system at 72 mg/kg, ip relative to control. The class given is functional. Particulars: route intraperitoneal. The gist of the method:
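Six female CDF1 mice per group received 10^6 P-388 cells i.p. in 0.5 mL RPMI medium. Starting one day later, test compound was given i.p. daily for 5 days, with doses of 8, 24 and 72 mg/kg/injection. Read-out was survival, reported as % T/C (median survival of treated over control ×100). T/C ≥125% was taken as significant.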

Values after ≈ are worked out from the molar mass of the structure shown. Active and inactive are the calls of the source. The rule behind the calls is not given here.

As to `C=C(C)C1CC2=C(O1)C(=O)c1ccccc1C2=O` (stereo not drawn) [DEHYDROISO-ALPHA-LAPACHONE], the EC50 was 1 µg/mL (≈ 4.16 µM) in assay [1]; 0.2 µg/mL (≈ 0.832 µM) with SK-N-SH; 0.2 µg/mL (≈ 0.832 µM) in [2]; 0.5 µg/mL (≈ 2.08 µM) in assay [3]; 0.2 µg/mL (≈ 0.832 µM) in the assay on Col2; 0.3 µg/mL in assay [4]. Besides, the EC50 was found to be 0.3 µg/mL (≈ 1.25 µM) in the assay with SW626, 0.4 µg/mL (≈ 1.66 µM) in the assay on M109 (Mus musculus), 0.2 µg/mL (≈ 0.832 µM) with LNCaP and 0.2 µg/mL (≈ 0.832 µM) in the assay with KB.
On to `CC1(C)CCC2=C(O1)C(=O)c1ccccc1C2=O` [ALPHA-LAPACHONE], for which the EC50 in assay [1] came to 6.7 µg/mL (≈ 27.7 µM); with SK-N-SH it was 5.1 µg/mL (≈ 21.1 µM); in assay [2], 5.3 µg/mL (≈ 21.9 µM); in assay [3], 12.9 µg/mL (≈ 53.2 µM); with Col2 it was 9.9 µg/mL (≈ 40.9 µM); in assay [4], 8.3 µg/mL. Also, the EC50 in the assay on SW626 is 3 µg/mL (≈ 12.4 µM); in the assay on M109 (Mus musculus), 9 µg/mL (≈ 37.1 µM); in the assay with LNCaP it was 7.1 µg/mL (≈ 29.3 µM); in the assay with KB, 13 µg/mL (≈ 53.7 µM).
Turning to `CC(=O)c1cc2c(o1)C(=O)c1ccccc1C2=O` [NAPABUCASIN], the EC50 stood at 0.4 µg/mL (≈ 1.67 µM) in [1]; 0.8 µg/mL (≈ 3.33 µM) in the assay on SK-N-SH; 0.3 µg/mL (≈ 1.25 µM) in assay [2]; 0.9 µg/mL (≈ 3.75 µM) in [3]; 0.4 µg/mL (≈ 1.67 µM) in the assay with Col2; 0.9 µg/mL in assay [4]. Further, the EC50 was 0.2 µg/mL (≈ 0.833 µM) in the assay on SW626, 0.9 µg/mL (≈ 3.75 µM) in the assay on M109 (Mus musculus), 0.2 µg/mL (≈ 0.833 µM) with LNCaP and 0.2 µg/mL (≈ 0.833 µM) in the assay on KB.
In the case of `CC(C)=CC[C@H]1C(=O)c2ccccc2[C@@H](O)[C@@H]1O`, the result in the assay on BC1, in the assay with SK-N-SH, in the assay with Lo1, in the assay on KB-V [5], with Col2 and in the assay with KB-V [6] was inactive. Besides, the outcome in the assay on SW626, with M109 (Mus musculus), in the assay with LNCaP and in the assay with KB was inactive.
Take `CC(C)=CC[C@H]1C[C@H](O)c2ccccc2C1=O`: the outcome in the assay on BC1, with SK-N-SH, in the assay on Lo1, in the assay on KB-V [5], in the assay on Col2 and with KB-V [6] was inactive. Besides, the result in the assay with SW626, in the assay with M109 (Mus musculus), with LNCaP and in the assay on KB was inactive.
For `CC(C)=CC[C@@H]1C(=O)c2ccccc2[C@@H](O)[C@@H]1O`, the result in the assay on BC1, in the assay with SK-N-SH, in the assay on Lo1, in the assay on KB-V [5], with Col2 and with KB-V [6] was inactive. Further, the result with SW626, in the assay with M109 (Mus musculus), with LNCaP and with KB was inactive.
Turning to `CC(C)(O)[C@H]1C[C@H]2C(=O)c3ccccc3[C@@H](O)[C@@H]2O1` (relative stereo), the outcome in the assay with BC1, in the assay with SK-N-SH, in the assay with Lo1, in the assay on KB-V [5], with Col2 and in the assay on KB-V [6] was inactive. The result with SW626, with M109 (Mus musculus), in the assay with LNCaP and with KB was inactive.
In the case of `CC(C)=CC[C@@H]1C[C@H](O)c2ccccc2C1=O`, the outcome with BC1, with SK-N-SH, with Lo1, with KB-V [5], in the assay with Col2 and with KB-V [6] was inactive. In addition, the result in the assay on SW626, in the assay with M109 (Mus musculus), with LNCaP and in the assay with KB was inactive.
`CC(O)c1cc2c(o1)C(=O)c1ccccc1C2=O` (stereo unspecified): the EC50 is 3.2 µg/mL (≈ 13.2 µM) in [1]; 4 µg/mL (≈ 16.5 µM) in the assay on SK-N-SH; 0.2 µg/mL (≈ 0.826 µM) in assay [2]; 2 µg/mL (≈ 8.26 µM) in assay [3]; 1.8 µg/mL (≈ 7.43 µM) in the assay with Col2; 1.2 µg/mL in [4]. Moreover, the EC50 with SW626 is 0.3 µg/mL (≈ 1.24 µM); in the assay on M109 (Mus musculus), 1.8 µg/mL (≈ 7.43 µM); in the assay with LNCaP, 3.5 µg/mL (≈ 14.4 µM); in the assay with KB it was 0.5 µg/mL (≈ 2.06 µM). Also, the T/C in the assay with P388 stood at 110%.
